In ChEMBL document CHEMBL4304791, “DABMA: A Derivative of ABMA with Improved Broad-Spectrum Inhibitory Activity of Toxins and Viruses” (ACS Med Chem Lett, 2019):
Activity calls are given as the source filed them. The rule behind the calls is not given here.

How the values were obtained:
Vero [1] = test: Inhibition of TcsL-induced cytotoxicity against African green monkey Vero cells assessed as reversal of toxin-induced cell rounding at 30 uM in presence of TcsL after 16 hrs by inverted microscopic analysis relative to ABMA; type: functional, Chlorocebus sabaeus
Method in brief: (§1)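 Vero cells were given compound (30 μM) or DMSO, then increasing doses of TcdB for 4 h or TcsL for 16 h. Cell rounding was imaged by inverted microscope. Rounded cells were counted and normalised to total Hoechst-counterstained cells (>100 cells per treatment).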

[2] = Cytotoxicity against human A549 cells assessed as reduction in cell viability incubated for 24 hrs by Alamar blue assay; type: cell-based
Method in brief: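 A549 cytotoxicity by Alamar Blue viability assay; duplicate wells, mean ± SD, one representative experiment (n = 3).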

A549 [3] = test: Selectivity index, ratio of CC50 for cytotoxicity against human A549 cells to EC50 for cytoprotective activity in diphtheria-induced cytotoxicity in human A549 cells
Vero [4] = test: Cytoprotection activity in African green monkey Vero cells assessed as inhibition of diphtheria induced toxicity incubated for 20 hrs followed by replacement of [14c]-Leucine containing medium and measured after 4 hrs by liquid scintillation analysis; type: functional, cell-based; conditions: Chlorocebus sabaeus
PC-3 = test: Cytoprotection activity in human PC3 cells assessed as inhibition of diphtheria induced toxicity incubated for 20 hrs followed by replacement of [14c]-Leucine containing medium and measured after 4 hrs by liquid scintillation analysis; type: functional, cell-based
DLD-1 = test: Cytoprotection activity in human DLD1 cells assessed as inhibition of diphtheria induced toxicity incubated for 20 hrs followed by replacement of [14c]-Leucine containing medium and measured after 4 hrs by liquid scintillation analysis; type: functional, cell-based
A549 [5] = test: Induction of lysosomal activation in human A549 cells at 30 uM incubated for 2 hrs by LysoTracker Red staining based confocal microscopic analysis; type: functional, cell-based
Method in brief: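 A549 cells were pretreated 2 h with compound (30 or 60 μM) or DMSO, then stained with LysoTracker Deep Red (50 nM, 30 min) plus Hoechst. Intensity was read from 3 × 3 fields per well (10,000 cells/well) by imaging reader; mean ± SEM, n = 4; confocal images.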

Vero [6] = test: Inhibition of TcdB-induced cytotoxicity against African green monkey Vero cells assessed as reversal of toxin-induced cell rounding after 4 hrs by inverted microscopic analysis; type: functional, cell-based; conditions: Chlorocebus sabaeus; method in brief: as §1
A549 [7] = test: Induction of morphological changes in human A549 cells assessed as change in endoplasmic reticulum at 30 uM incubated for 24 hrs by cyto-painter dye based inverted microscopic method; type: functional, cell-based
Vero [8] = test: Selectivity index, ratio of CC50 for cytotoxicity against African green monkey Vero cells to EC50 for cytoprotective activity in TcsL-induced cytotoxicity in African green monkey Vero cells; parameters: species or system Chlorocebus sabaeus
[9] = Selectivity index, ratio of CC50 for cytotoxicity against mouse L929 cells to EC50 for cytoprotective activity in Pseudomonas aeruginosa exotoxin-induced cytotoxicity in mouse L929 cells; type: toxicity, cell-based; conditions: read-out: Ratio CC50/EC50

## COc1ccc(Br)cc1CNC12CC3CC(C)(CC(C)(C3)C1)C2
Vero [1]
  fold change (FC): 5.6
[2]
  CC50 at 24 h: 120 µM
A549 [3]
  Ratio CC50/EC50: 4.7
Vero [4]
  Activity: Active
PC-3
  Activity: Active
DLD-1
  Activity: Active
A549 [5]
  Activity: Active
Vero [6]
  EC50: 38.6 µM
A549 [7]
  Activity: inactive
Vero [8]
  Ratio CC50/EC50: 7.38
[9]
  selectivity ratio: 4.35
